Residues, ends and D or L forms follow the SMILES beside them. *: point of attachment. Boc = CC(C)(C)OC(=O)*
What was measured:
Rattus norvegicus [1] = assay: Compound was tested in vivo for activity against gastrin induced acid secretion in rat; antagonist; assay type: functional, organism-based; settings: filed as antagonist
Procedure, shortened: (§1)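 In anaesthetized rats, peptide in alkaline aqueous solution was given as an iv bolus at various doses together with 80 pmol (Leu15)-HG-17 (submaximal dose). pH was recorded for 40 min. For each dose, H+ output with peptide plus gastrin was divided by output with gastrin alone and expressed as percent inhibition.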

[2] = Compound was tested in vitro for inhibition of [125I](Leu15)-HG-17 binding to isolated gastric mucosal cells.; assay type: tissue-based, Rattus norvegicus, Gastric mucosa
Procedure, shortened: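 Fundic mucosal cells, dispersed by collagenase/EDTA (about 45% parietal cells, 95% viable), were incubated at 5 × 10^6 cells/mL in Earle's medium without bicarbonate (10 mM Hepes, 0.2% BSA, pH 7.4). Incubation was with 20 pM [125I]-(Leu15)-HG-17 for 30 min at 37 °C across a range of peptide concentrations. Nonsaturable binding was taken with 1 × 10^-6 M unlabeled (Nle11)-HG-13. Quadruplicate determinations.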

Rattus norvegicus [3] = assay: Compound was tested in vivo for activity against gastrin induced acid secretion in rat.; assay type: functional; procedure, shortened: as §1
Rattus norvegicus [4] = assay: Compound was tested in vivo for activity against gastrin induced acid secretion in rat; agonist; assay type: functional, organism-based; settings: filed as agonist

CC(C)C[C@@H](CN[C@@H](CC(=O)O)C(=O)N[C@@H](Cc1ccccc1)C(N)=O)NC(=O)[C@H](Cc1c[nH]c2ccccc12)NC(=O)OC(C)(C)C
Activity (Rattus norvegicus [1]): Antagonist | IC50 [2]: 0.25 µM | ED50 (Rattus norvegicus [3]): 0.3 mg/kg

CC(C)C[C@H](NC(=O)[C@H](Cc1c[nH]c2ccccc12)NC(=O)OC(C)(C)C)C(=O)N[C@H](CN[C@@H](Cc1ccccc1)C(N)=O)CC(=O)O
Activity (Rattus norvegicus [1]): Antagonist | IC50 [2]: 5 µM | ED50 (Rattus norvegicus [3]): 15 mg/kg

CC(C)C[C@H](NC(=O)[C@H](Cc1c[nH]c2ccccc12)NC(=O)OC(C)(C)C)C(=O)N[C@@H](CC(=O)O)C(=O)N[C@@H](Cc1ccccc1)C(N)=O (Boc-WLDF-NH2)
Activity (Rattus norvegicus [4]): Agonist | IC50 [2]: 0.5 µM

CC(C)C[C@H](NC[C@H](Cc1c[nH]c2ccccc12)NC(=O)OC(C)(C)C)C(=O)N[C@@H](CC(=O)O)C(=O)N[C@@H](Cc1ccccc1)C(N)=O
Activity (Rattus norvegicus [4]): Agonist | IC50 [2]: 0.3 µM

Reference: ChEMBL document CHEMBL1122872, “Synthesis and biological activities of some pseudo-peptide analogues of tetragastrin: the importance of the peptide backbone” (J Med Chem, 1985)
